From paper PMC5575927 (ACS chemical biology, 2017)
Where a SMILES comes first, the peptide text is derived from it. The star is where a group is joined. AMC = Cc1cc(=O)oc2cc(N*)ccc12; Boc = CC(C)(C)OC(=O)*

Key:
PmC11 [1] = target: PmC11 (Parabacteroides merdae, UniProt A0A9Q4WVB1); type: biochemical
How it was run: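 Recombinant His6-tagged WT PmC11 was expressed in E. coli BL21DE3pLysS, self-matured during expression, and purified by Ni-NTA then anion exchange. Test compound was applied at decreasing amounts from 5 μM to 10 nM during the 30 min preincubation. IC50 was derived from the rate of substrate hydrolysis measured after substrate addition.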

PmC11 [2] = test: E64 inhibition of PmC11 proteolytic activity; type: biochemical, Parabacteroides merdae; conditions: 4-fold excess of E64; Figure S5B
clostripain = conditions: rather than covalently modifying the catalytic cysteine; ref [38],[39]; cited from earlier work
PmC11 [3] = conditions: ref [16]; cited from earlier work
PmC11 [4] = test: Michaelis-Menten kinetics of fluorogenic AMC substrate hydrolysis; type: biochemical, Parabacteroides merdae; conditions: 25 nM PmC11; PBS (pH 7.4), 5 mM DTT, 0.1 mM EDTA, 1 mM CaCl2, 0.1% CHAPS; 25 °C
How it was run: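 Recombinant His6-tagged WT PmC11 was expressed in E. coli, self-matured, and purified by Ni-NTA and anion exchange. Reactions were started by adding Ac-VLTK-AMC at 400 pM to 400 μM. Fluorescence (excitation 355 nm, emission 460 nm) was read every 20 s for 25 min. KM and kcat were obtained by Michaelis-Menten fitting of hydrolysis rates.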

CC(=O)N[C@H](C(=O)N[C@@H](CC(C)C)C(=O)N[C@H](C(=O)N[C@@H](CCCCN)C(=O)COC(=O)c1c(C)cccc1C)[C@@H](C)O)C(C)C [Ac-VLTK-AOMK, acetyl-Val-Leu-Thr-Lys acyloxymethyl ketone (2,6-dimethylbenzoic acid-derived acyloxy leaving group)]
IC50 (PmC11 [1]): < 25 nM

CC(C)C[C@H](NC(=O)[C@H]1O[C@@H]1C(=O)O)C(=O)NCCCCN=C(N)N (relative stereo) [E64, L-trans-Epoxysuccinyl-leucylamido(4-guanidino)butane]
loss of proteolytic activity (PmC11 [2]): 30% | manner of clostripain inhibition (in words) (clostripain): reversible competitive

Z-Gly-Gly-Arg-AMC
hydrolysis by PmC11 (in words) (PmC11 [3]): hydrolyze

Boc-Val-Leu-Lys-{AMC}
hydrolysis by PmC11 (in words) (PmC11 [3]): hydrolyze

CC(=O)N[C@H](C(=O)N[C@@H](CC(C)C)C(=O)N[C@H](C(=O)N[C@@H](CCCCN)C(=O)Nc1ccc2c(C)cc(=O)oc2c1)[C@@H](C)O)C(C)C [Ac-VLTK-AMC] (Ac-VLTK-{AMC})
kcat/KM (catalytic efficiency) (PmC11 [4]): 1.6 x 10^5 s^−1M^−1

Cc1cc(=O)oc2cc(NC(=O)C(CCCN=C(N)N)NC(=O)c3ccccc3)ccc12.Cl (stereo not shown) [Bz-Arg-AMC]
hydrolysis by PmC11 (in words) (PmC11 [3]): hydrolyze
